{
  "source": "ChEMBL document CHEMBL3758104",
  "about": "“Reinvestigating Old Pharmacophores: Are 4-Aminoquinolines and Tetraoxanes Potential Two-Stage Antimalarials?” (J Med Chem, 2016)",
  "key": {"Plasmodium falciparum [1]": {"test_system": "Plasmodium falciparum", "test": "Antimalarial activity against 4th to 5th gametocyte stage of Plasmodium falciparum 3D7elo1-pfs16-CBG99 assessed as inhibition of gametocyte viability by luciferase reporter gene assay", "type": "functional, organism-based", "summary_of_the_method": "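Stage IV–V gametocytes of luciferase-expressing 3D7elo1-pfs16-CBG99 strain (CBG99 under pfs16 promoter); luciferase activity as viability read-out. Viability = 100×(treated−blank)/(untreated−blank), blank = 100 nM epoxomicin-treated sample. Epoxomicin and dihydroartemisinin as positive controls. IC50 from nonlinear regression of dose–response; mean of three experiments in duplicate.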"}, "Plasmodium berghei [2]": {"test_system": "Plasmodium berghei", "test": "Antimalarial activity against sporozoite stage of Plasmodium berghei infected in human Huh7 cells assessed as inhibition of parasite infection pre-incubated for 24 hrs followed by parasite infection measured after 48 hrs by bioluminescence assay", "type": "functional, organism-based", "conditions": "Huh-7"}, "HepG2": {"test_system": "HepG2", "test": "Cytotoxicity against human HepG2 cells after 48 hrs by MTT assay", "type": "cell-based", "conditions": "HepG2, 48 h"}, "[3]": {"molecular_target": "Voltage-gated inwardly rectifying potassium channel KCNH2 (Homo sapiens, UniProt Q12809)", "sequence (Q12809 whole entry)": "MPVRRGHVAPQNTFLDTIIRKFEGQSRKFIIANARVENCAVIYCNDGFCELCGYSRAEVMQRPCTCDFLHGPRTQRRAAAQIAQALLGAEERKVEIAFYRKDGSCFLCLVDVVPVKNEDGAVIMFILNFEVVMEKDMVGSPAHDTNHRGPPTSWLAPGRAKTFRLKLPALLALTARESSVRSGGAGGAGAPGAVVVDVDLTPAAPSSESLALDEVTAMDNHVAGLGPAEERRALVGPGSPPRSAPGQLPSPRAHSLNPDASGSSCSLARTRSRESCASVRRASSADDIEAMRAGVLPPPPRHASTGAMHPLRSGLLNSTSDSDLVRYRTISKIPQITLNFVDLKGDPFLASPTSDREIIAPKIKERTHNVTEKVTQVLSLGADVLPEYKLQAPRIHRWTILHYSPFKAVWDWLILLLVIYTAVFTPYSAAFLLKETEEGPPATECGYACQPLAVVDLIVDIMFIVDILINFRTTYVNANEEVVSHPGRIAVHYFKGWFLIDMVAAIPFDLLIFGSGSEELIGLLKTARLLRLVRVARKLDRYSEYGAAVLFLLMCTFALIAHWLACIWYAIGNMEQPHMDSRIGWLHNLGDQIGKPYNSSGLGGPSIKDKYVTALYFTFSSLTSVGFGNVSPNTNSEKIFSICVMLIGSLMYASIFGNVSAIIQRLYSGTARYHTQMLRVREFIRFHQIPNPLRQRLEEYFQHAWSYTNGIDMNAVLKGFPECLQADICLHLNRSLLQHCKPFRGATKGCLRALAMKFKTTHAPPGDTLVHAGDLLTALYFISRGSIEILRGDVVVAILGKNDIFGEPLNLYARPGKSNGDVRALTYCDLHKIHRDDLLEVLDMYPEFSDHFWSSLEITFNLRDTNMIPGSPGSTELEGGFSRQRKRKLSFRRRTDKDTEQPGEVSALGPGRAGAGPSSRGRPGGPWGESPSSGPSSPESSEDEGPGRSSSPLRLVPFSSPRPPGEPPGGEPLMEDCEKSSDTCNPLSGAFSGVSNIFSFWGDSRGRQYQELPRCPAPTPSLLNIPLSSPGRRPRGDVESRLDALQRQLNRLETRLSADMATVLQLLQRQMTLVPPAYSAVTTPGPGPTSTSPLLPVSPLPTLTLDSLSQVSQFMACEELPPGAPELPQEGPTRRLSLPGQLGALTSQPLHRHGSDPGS", "test": "Inhibition of human ERG expressed in CHO cells by patch plate method", "type": "cell-based"}, "Salmonella typhimurium [4]": {"test_system": "Salmonella typhimurium", "test": "Mutagenic activity in Salmonella typhimurium TA98 at 500 ug/ml by Ames test in absence of S9 fractions", "type": "toxicity, organism-based", "conditions": "salmonella enterica subsp. enterica serovar typhimurium", "summary_of_the_method": "(§1)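 Ames test in Salmonella typhimurium TA98 and TA100 at 500 μg/mL, with and without S9.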"}, "[5]": {"test": "Half life in mouse liver microsomes at 1 uM by LC-MS/MS analysis", "type": "ADME"}, "Plasmodium berghei [6]": {"test_system": "Plasmodium berghei", "test": "Antimalarial activity against Plasmodium berghei ANKA infected in C57Bl6 mouse assessed as reduction of parasitemia at 20 mg/kg/day, po administered for day 3 to 5 measured on day 6 by Thompson test", "type": "functional, organism-based", "summary_of_the_method": "(§2)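 Modified Thompson test: C57Bl6 female mice inoculated intraperitoneally on day 0 with 1×10^6 P. berghei ANKA-infected erythrocytes; compound suspended in 0.5% hydroxyethylcellulose–0.1% Tween 80, given orally once daily on days 3, 4 and 5 post infection. Parasitemia by Giemsa-stained thin tail-blood smears on days 0, 3, 6, 10, 13, 17, 20, 24, 27, 31. Cure = survival without parasitemia to day 31.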"}, "Plasmodium berghei [7]": {"test_system": "Plasmodium berghei", "test": "Antimalarial activity against Plasmodium berghei ANKA infected in C57Bl6 mouse at 20 mg/kg/day, po on days 3 to 5 by Thompson test", "type": "functional"}, "Salmonella typhimurium [8]": {"test_system": "Salmonella typhimurium", "test": "Mutagenic activity in Salmonella typhimurium TA100 at 500 ug/ml by Ames test in presence of S9 fractions", "type": "toxicity, organism-based, S9 Fraction", "conditions": "salmonella enterica subsp. enterica serovar typhimurium", "summary_of_the_method": "as §1"}, "Plasmodium berghei [9]": {"test_system": "Plasmodium berghei", "test": "Antimalarial activity against Plasmodium berghei ANKA infected in C57Bl6 mouse at 40 mg/kg/day, po on days 3 to 5 by Thompson test", "type": "functional"}, "Plasmodium berghei [10]": {"test_system": "Plasmodium berghei", "test": "Antimalarial activity against Plasmodium berghei ANKA infected in C57Bl6 mouse at 10 mg/kg/day, po on days 3 to 5 by Thompson test", "type": "functional"}, "[11]": {"test": "Octanol-water partition coefficient, logP of the compound", "type": "physicochemical"}, "Plasmodium berghei [12]": {"test_system": "Plasmodium berghei", "test": "Antimalarial activity against Plasmodium berghei ANKA infected in po dosed C57Bl6 mouse administered on day 3 to 5 by Thompson test", "type": "functional", "summary_of_the_method": "as §2"}, "[13]": {"test": "Selectivity index, ratio of IC50 for human HepG2 cells to IC50 for chloroquine susceptible Plasmodium falciparum D6", "type": "toxicity, cell-based", "conditions": "read-out: Ratio IC50"}, "Plasmodium berghei [14]": {"test_system": "Plasmodium berghei", "test": "Antimalarial activity against Plasmodium berghei ANKA infected in C57Bl6 mouse at 160 mg/kg/day, po measured on day 3 to 5 by Thompson test", "type": "functional"}, "[15]": {"test": "Inhibition of beta hematin formation measured as hemin equivalent after 18 hrs", "type": "physicochemical", "summary_of_the_method": "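Hemin (16 mM in DMSO) mixed with compound at 0.125–5 mol equiv to hemin, plus water and 8 M acetate buffer pH 5.2, 25% DMSO final. Incubated 18 h at 37 °C. Pellet washed with DMSO, dissolved in 0.1 M NaOH, absorbance read at 405 nm (corrected at 670 nm) against a hemin calibration.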"}, "Plasmodium falciparum [16]": {"test_system": "Plasmodium falciparum", "test": "Antimalarial activity against chloroquine-resistant Plasmodium falciparum W2 after 48 hrs by [3H]hypoxanthine incorporation assay", "type": "functional, organism-based", "summary_of_the_method": "(§3)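 P. falciparum D6 (Sierra I/UNC clone), W2 (Indochina I clone), TM91C235 (South-East Asian clone) cultured with compound; growth inhibition by [3H]hypoxanthine incorporation (modified Desjardins/Milhous method). Chloroquine, mefloquine, artemisinin as positive controls. IC50 in nM; technical triplicates, curve fits R2 0.96–1.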"}, "Plasmodium falciparum [17]": {"test_system": "Plasmodium falciparum", "test": "Antimalarial activity against chloroquine-susceptible Plasmodium falciparum D6 after 48 hrs by [3H]hypoxanthine incorporation assay", "type": "functional, organism-based", "summary_of_the_method": "as §3"}, "Plasmodium berghei [18]": {"test_system": "Plasmodium berghei", "test": "Antimalarial activity against Plasmodium berghei ANKA infected in C57Bl6 mouse at 80 mg/kg/day, po measured on day 3 to 5 by Thompson test", "type": "functional"}, "Mus musculus": {"test_system": "Mus musculus", "test": "Toxicity in Plasmodium berghei ANKA infected C57Bl6 mouse at 160 mg/kg/day, po administered for 3 days measured 2 times a day for 31 days", "type": "organism-based", "conditions": "in vivo, 744 h"}, "Plasmodium berghei [19]": {"test_system": "Plasmodium berghei", "test": "Antimalarial activity against sporozoite stage of Plasmodium berghei infected in human Huh7 cells assessed as remaining parasite infection at 5 uM pre-incubated for 24 hrs followed by parasite infection measured after 48 hrs by bioluminescence assay", "conditions": "Huh-7"}, "Salmonella typhimurium [20]": {"test_system": "Salmonella typhimurium", "test": "Mutagenic activity in Salmonella typhimurium TA100 at 500 ug/ml by Ames test in absence of S9 fractions", "type": "toxicity, organism-based", "conditions": "salmonella enterica subsp. enterica serovar typhimurium", "summary_of_the_method": "as §1"}, "Plasmodium falciparum [21]": {"test_system": "Plasmodium falciparum", "test": "Antimalarial activity against mutidrug resistant Plasmodium falciparum TM91C235 after 48 hrs by [3H]hypoxanthine incorporation assay", "type": "functional, organism-based", "summary_of_the_method": "as §3"}, "Plasmodium berghei [22]": {"test_system": "Plasmodium berghei", "test": "Antimalarial activity against Plasmodium berghei ANKA infected in C57Bl6 mouse assessed as curative effect at 20 to 40 mg/kg/day, po administered for day 3 to 5 by Thompson test"}, "hERG (KCNH2)": {"molecular_target": "hERG (KCNH2) (Homo sapiens, UniProt Q12809)", "sequence (Q12809 whole entry)": "as above", "test": "Inhibition of human ERG expressed in CHO cells at 5 uM by patch plate method", "type": "cell-based", "conditions": "CHO cells that express human ERG"}, "[23]": {"test": "Half life in human liver microsomes at 1 uM by LC-MS/MS analysis", "type": "ADME"}, "Salmonella typhimurium [24]": {"test_system": "Salmonella typhimurium", "test": "Mutagenic activity in Salmonella typhimurium TA98 at 500 ug/ml by Ames test in presence of S9 fractions", "type": "toxicity, organism-based, S9 Fraction", "conditions": "salmonella enterica subsp. enterica serovar typhimurium", "summary_of_the_method": "as §1"}, "Plasmodium berghei [25]": {"test_system": "Plasmodium berghei", "test": "Antimalarial activity against Plasmodium berghei ANKA infected in C57Bl6 mouse assessed as reduction of parasitemia at 160 mg/kg/day, po administered for day 3 to 5 measured on day 6 to 14 by Thompson test", "type": "functional, organism-based", "summary_of_the_method": "as §2"}},
  "note": "pIC50: −log10 of the molar value. Activity calls are given as the source filed them. The calls are words filed in the database; no cut-off is given here.",
  "data": [
    {"molecule": "CC[C@H](C)[C@H](NC(=O)[C@H]([C@@H](C)CC)N(C)C(C)=O)C(=O)N[C@H](C(=O)N[C@@H](CC(C)C)C(=O)[C@@]1(C)CO1)[C@@H](C)O", "note": "[EPOXOMYCIN]", "values": [
      {"measurement": "pIC50", "setting": "Plasmodium falciparum [1]", "result": 7.93}
    ]},
    {"molecule": "CC(CCNCC12CC3CC(CC(C3)C1)C2)Nc1ccnc2cc(Cl)ccc12", "note": "(centres undefined)", "values": [
      {"measurement": "pIC50", "setting": "Plasmodium berghei [2]", "result": 6.00},
      {"measurement": "pIC50", "setting": "HepG2", "result": 5.52},
      {"measurement": "pIC50", "setting": "[3]", "result": "< 5.30"},
      {"measurement": "Activity", "setting": "Salmonella typhimurium [4]", "result": "Non-toxic"},
      {"measurement": "half-life at 1 µM", "setting": "[5]", "result": 1, "unit": "h"},
      {"measurement": "Activity", "setting": "Plasmodium berghei [6]", "result": "Active"},
      {"measurement": "MST", "setting": "Plasmodium berghei [7]", "result": 15.2, "unit": "days"},
      {"measurement": "Activity", "setting": "Salmonella typhimurium [8]", "result": "Non-toxic"},
      {"measurement": "MST", "setting": "Plasmodium berghei [9]", "result": 17.2, "unit": "days"},
      {"measurement": "MST", "setting": "Plasmodium berghei [10]", "result": 13, "unit": "days"},
      {"measurement": "logP", "setting": "[11]", "result": 3.85},
      {"measurement": "Activity", "setting": "Plasmodium berghei [12]", "result": "Dose dependent effect"},
      {"measurement": "MAC", "setting": "Plasmodium berghei [12]", "result": 10, "unit": "mg/kg/day"},
      {"measurement": "MCD", "setting": "Plasmodium berghei [12]", "result": 80, "unit": "mg/kg/day"},
      {"measurement": "selectivity ratio", "setting": "[13]", "result": 305},
      {"measurement": "MST", "setting": "Plasmodium berghei [14]", "result": ">31", "unit": "days"},
      {"measurement": "IC50", "setting": "[15]", "result": 1.84, "unit": "equiv"},
      {"measurement": "pIC50", "setting": "Plasmodium falciparum [16]", "result": 8.00},
      {"measurement": "pIC50", "setting": "Plasmodium falciparum [17]", "result": 8.00},
      {"measurement": "MST", "setting": "Plasmodium berghei [18]", "result": ">31", "unit": "days"},
      {"measurement": "Activity", "setting": "Mus musculus", "result": "Non-toxic"},
      {"measurement": "% infection at 5 µM", "setting": "Plasmodium berghei [19]", "result": 0.1, "unit": "%"},
      {"measurement": "Activity", "setting": "Salmonella typhimurium [20]", "result": "Non-toxic"},
      {"measurement": "pIC50", "setting": "Plasmodium falciparum [21]", "result": 8.00},
      {"measurement": "Activity", "setting": "Plasmodium berghei [22]", "result": "inactive"},
      {"measurement": "inhibition at 5 µM", "setting": "hERG (KCNH2)", "result": 11.7, "unit": "%"},
      {"measurement": "half-life at 1 µM", "setting": "[23]", "result": 1, "unit": "h"},
      {"measurement": "Activity", "setting": "Salmonella typhimurium [24]", "result": "Non-toxic"}
    ]},
    {"molecule": "CC(CCCNCCC12CC3CC(CC(C3)C1)C2)Nc1ccnc2cc(Cl)ccc12", "note": "(centres undefined)", "values": [
      {"measurement": "pIC50", "setting": "HepG2", "result": 4.88},
      {"measurement": "half-life at 1 µM", "setting": "[5]", "result": 1, "unit": "h"},
      {"measurement": "Activity", "setting": "Plasmodium berghei [25]", "result": "Active"},
      {"measurement": "selectivity ratio", "setting": "[13]", "result": 1900},
      {"measurement": "MST", "setting": "Plasmodium berghei [14]", "result": 21.4, "unit": "days"},
      {"measurement": "pIC50", "setting": "Plasmodium falciparum [16]", "result": 7.59},
      {"measurement": "pIC50", "setting": "Plasmodium falciparum [17]", "result": 8.15},
      {"measurement": "Activity", "setting": "Mus musculus", "result": "Non-toxic"},
      {"measurement": "pIC50", "setting": "Plasmodium falciparum [21]", "result": 7.85},
      {"measurement": "half-life at 1 µM", "setting": "[23]", "result": 1, "unit": "h"}
    ]}
  ]
}
